From ChEMBL document CHEMBL3227952, “Potential organ- or tumor-imaging agents. 18. Radioiodinated diamines and bisquaternaries” (J Med Chem, 1979)

Assays:
Details in all cases: in vivo
[1] = Drug uptake in Sprague-Dawley rat trachea at 6.3 uCi, iv after 2 hrs by liquid scintillation counting; type: ADME, organism-based
In short: (§1)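 [¹⁴C]Hexamethonium diiodide in saline (15 mg/5.0 mL), 20.9 μCi/mg, 0.1 mL injected into the tail vein of ether-anesthetized adult male Sprague-Dawley rats (200–420 g). At 0.5 or 2 h rats were exsanguinated under ether and organs excised, rinsed, blotted and weighed. Duplicate samples were counted by liquid scintillation, with quench corrected by external standard-channels ratio. Results are % administered dose/g, mean ± SEM, five rats.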

Liver [2] = experiment: Drug uptake in Sprague-Dawley rat liver at 6.3 uCi, iv after 0.5 hrs by liquid scintillation counting; type: ADME, organism-based
In short: (§2)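 Adult male Sprague-Dawley rats (200–420 g) got ¹⁴C-labelled bisquaternary (20.9 µCi/mg) in saline, 0.1 mL, by tail vein under ether anesthesia. Five rats per time point were exsanguinated under ether. Organs were excised, rinsed, blotted and weighed. Duplicate samples underwent liquid scintillation counting, with quench corrected by the external standard-channels ratio. Results are % administered dose/g, mean ± SEM.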

Thyroid gland [3] = experiment: Drug uptake in Sprague-Dawley rat thyroid at 6.3 uCi, iv after 0.5 hrs by liquid scintillation counting; type: ADME, organism-based; in short: as §1
[4] = Drug uptake in Sprague-Dawley rat trachea at 6.3 uCi, iv after 0.5 hrs by liquid scintillation counting; type: ADME, organism-based; in short: as §1
[5] = Drug uptake in Sprague-Dawley rat diaphragm at 6.3 uCi, iv after 2 hrs by liquid scintillation counting; type: ADME, organism-based; in short: as §2
Liver [6] = experiment: Drug uptake in Sprague-Dawley rat liver at 6.3 uCi, iv after 2 hrs by liquid scintillation counting; type: ADME, organism-based; in short: as §2
Blood [7] = experiment: Drug uptake in Sprague-Dawley rat blood at 6.3 uCi, iv after 0.5 hrs by liquid scintillation counting; type: ADME, organism-based; in short: as §2
Kidney [8] = experiment: Drug uptake in Sprague-Dawley rat kidney at 6.3 uCi, iv after 2 hrs by liquid scintillation counting; type: ADME, organism-based; in short: as §2
Spleen [9] = experiment: Drug uptake in Sprague-Dawley rat spleen at 6.3 uCi, iv after 0.5 hrs by liquid scintillation counting; type: ADME, organism-based; in short: as §1
Lung [10] = experiment: Drug uptake in Sprague-Dawley rat lung at 6.3 uCi, iv after 2 hrs by liquid scintillation counting; type: ADME, organism-based; in short: as §2
Heart [11] = experiment: Drug uptake in Sprague-Dawley rat heart at 6.3 uCi, iv after 2 hrs by liquid scintillation counting; type: ADME, organism-based; in short: as §2
Brain [12] = experiment: Drug uptake in Sprague-Dawley rat brain at 6.3 uCi, iv after 0.5 hrs by liquid scintillation counting; type: ADME, organism-based; in short: as §2
[13] = Drug uptake in Sprague-Dawley rat diaphragm at 6.3 uCi, iv after 0.5 hrs by liquid scintillation counting; type: ADME, organism-based; in short: as §2
Thyroid gland [14] = experiment: Drug uptake in Sprague-Dawley rat thyroid at 6.3 uCi, iv after 2 hrs by liquid scintillation counting; type: ADME, organism-based; in short: as §1
[15] = Drug uptake in Sprague-Dawley rat meninges at 6.3 uCi, iv after 0.5 hrs by liquid scintillation counting; type: ADME, organism-based; in short: as §2
Adrenal [16] = experiment: Drug uptake in Sprague-Dawley rat adrenal at 6.3 uCi, iv after 2 hrs by liquid scintillation counting; type: ADME, organism-based, Adrenal gland; in short: as §2
Pancreas [17] = experiment: Drug uptake in Sprague-Dawley rat pancreas at 6.3 uCi, iv after 2 hrs by liquid scintillation counting; type: ADME, organism-based; in short: as §2
Testes [18] = experiment: Drug uptake in Sprague-Dawley rat testes at 6.3 uCi, iv after 2 hrs by liquid scintillation counting; type: ADME, organism-based, Testis; in short: as §1
[19] = Drug uptake in Sprague-Dawley rat intervertebral disk at 6.3 uCi, iv after 2 hrs by liquid scintillation counting; type: ADME, organism-based; in short: as §2
Testes [20] = experiment: Drug uptake in Sprague-Dawley rat testes at 6.3 uCi, iv after 0.5 hrs by liquid scintillation counting; type: ADME, organism-based, Testis; in short: as §1
Brain [21] = experiment: Drug uptake in Sprague-Dawley rat brain at 6.3 uCi, iv after 2 hrs by liquid scintillation counting; type: ADME, organism-based; in short: as §2
Spleen [22] = experiment: Drug uptake in Sprague-Dawley rat spleen at 6.3 uCi, iv after 2 hrs by liquid scintillation counting; type: ADME, organism-based; in short: as §1
Adrenal [23] = experiment: Drug uptake in Sprague-Dawley rat adrenal at 6.3 uCi, iv after 0.5 hrs by liquid scintillation counting; type: ADME, organism-based, Adrenal gland; in short: as §2
Blood [24] = experiment: Drug uptake in Sprague-Dawley rat blood at 6.3 uCi, iv after 2 hrs by liquid scintillation counting; type: ADME, organism-based; in short: as §2
[25] = Drug uptake in Sprague-Dawley rat meninges at 6.3 uCi, iv after 2 hrs by liquid scintillation counting; type: ADME, organism-based; in short: as §2
Heart [26] = experiment: Drug uptake in Sprague-Dawley rat heart at 6.3 uCi, iv after 0.5 hrs by liquid scintillation counting; type: ADME, organism-based; in short: as §2
Pancreas [27] = experiment: Drug uptake in Sprague-Dawley rat pancreas at 6.3 uCi, iv after 0.5 hrs by liquid scintillation counting; type: ADME, organism-based; in short: as §2
[28] = Drug uptake in Sprague-Dawley rat intervertebral disk at 6.3 uCi, iv after 0.5 hrs by liquid scintillation counting; type: ADME, organism-based; in short: as §2
Kidney [29] = experiment: Drug uptake in Sprague-Dawley rat kidney at 6.3 uCi, iv after 0.5 hrs by liquid scintillation counting; type: ADME, organism-based; in short: as §2
Lung [30] = experiment: Drug uptake in Sprague-Dawley rat lung at 6.3 uCi, iv after 0.5 hrs by liquid scintillation counting; type: ADME, organism-based; in short: as §2

## C[N+](C)([14CH3])CCCCCC[N+](C)(C)[14CH3].[I-].[I-]
[1]
  Drug uptake: 0.127 % ID/g
Liver [2]
  Drug uptake: 0.112 % ID/g
Thyroid gland [3]
  Drug uptake: 0.206 % ID/g
[4]
  Drug uptake: 1.35 % ID/g
[5]
  Drug uptake: 0.014 % ID/g
Liver [6]
  Drug uptake: 0.049 % ID/g
Blood [7]
  Drug uptake: 0.31 % ID/g
Kidney [8]
  Drug uptake: 1.384 % ID/g
Spleen [9]
  Drug uptake: 0.123 % ID/g
Lung [10]
  Drug uptake: 0.137 % ID/g
Heart [11]
  Drug uptake: 0.018 % ID/g
Brain [12]
  Drug uptake: 0.018 % ID/g
[13]
  Drug uptake: 0.094 % ID/g
Thyroid gland [14]
  Drug uptake: 0.047 % ID/g
[15]
  Drug uptake: 0.301 % ID/g
Adrenal [16]
  Drug uptake: 0.043 % ID/g
Pancreas [17]
  Drug uptake: 0.016 % ID/g
Testes [18]
  Drug uptake: 0.022 % ID/g
[19]
  Drug uptake: 0.144 % ID/g
Testes [20]
  Drug uptake: 0.097 % ID/g
Brain [21]
  Drug uptake: 0.018 % ID/g
Spleen [22]
  Drug uptake: 0.051 % ID/g
Adrenal [23]
  Drug uptake: 0.104 % ID/g
Blood [24]
  Drug uptake: 0.02 % ID/g
[25]
  Drug uptake: 0.413 % ID/g
Heart [26]
  Drug uptake: 0.145 % ID/g
Pancreas [27]
  Drug uptake: 0.079 % ID/g
[28]
  Drug uptake: 1.094 % ID/g
Kidney [29]
  Drug uptake: 2.616 % ID/g
Lung [30]
  Drug uptake: 0.377 % ID/g
